Source: ChEMBL document CHEMBL5329156, “Discovery and development of novel substituted monohydrazides as potent antifungal agents” (RSC Med Chem, 2023)
≈ marks a conversion by molar mass, not a printed value.

Columns and labels:
[Candida] auris [1] = Antifungal activity against Candida auris AR Bank # 0384 assessed as fungal growth inhibition by double dilution method; format: functional; conditions: Candidozyma auris
Summary of the method: (§1)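 Broth microdilution after CLSI M27-A3/M38-A2 with minor changes. Single colony grown overnight in YPD at 35 °C, 200 rpm. Compound final range 0.06-31.3 µg/mL; incubated 48 h at 35 °C.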

Aspergillus fumigatus [2] = test: Antifungal activity against Aspergillus fumigatus NRRL 5109 assessed as fungal growth inhibition by double dilution method; format: functional
Candida albicans [3] = test: Antifungal activity against itraconazole/fluconazole resistant Candida albicans ATCC 90819 assessed as fungal growth inhibition by double dilution method; format: functional
Summary of the method: (§2)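 Broth microdilution after CLSI M27-A3/M38-A2 with minor modifications. A single colony was grown overnight in YPD at 35 °C with shaking at 200 rpm. Cells were mixed 1:1 with compound (final 0.06-31.3 µg/mL, from DMSO stocks) and incubated 48 h at 35 °C.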

Saccharomyces cerevisiae [4] = test: Antifungal activity against Saccharomyces cerevisiae AR Bank # 400 assessed as fungal growth inhibition by double dilution method; format: functional; summary of the method: as §1
HepG2 = test: Cytotoxicity against human HepG2 cells assessed as reduction in cell viability upto 31.3 microg/ml; format: toxicity, cell-based; conditions: dose < 31.3 µg/ml
Summary of the method: (§3)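 Cells in DMEM with 10% FBS and 1% Pen/Strep, seeded at 10,000 cells/well and held overnight at 37 °C, 5% CO2. Compounds added at final 31.3-0.12 µg/mL (0.05% DMSO vehicle) for 24 h. Resazurin then added for 6 h; fluorescence read at ex 560/em 590. Triton X-100 1% as positive control; values normalized to vehicle. Run in quadruplicate.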

[Candida] auris [5] = Antifungal activity against Candida auris AR Bank # 383 assessed as fungal growth inhibition by double dilution method; format: functional; conditions: Candidozyma auris; summary of the method: as §1
Aspergillus flavus = test: Antifungal activity against Aspergillus flavus ATCC MYA-3631 assessed as fungal growth inhibition by double dilution method; format: functional
Nakaseomyces glabratus [6] = test: Antifungal activity against Candida glabrata ATCC 2001 assessed as fungal growth inhibition by double dilution method; format: functional; summary of the method: as §1
HEK293 = test: Cytotoxicity against human HEK-293 cells assessed as reduction in cell viability at 31.3 microg/ml; format: toxicity, cell-based; conditions: dose 31.3 µg/ml; summary of the method: as §3
Cryptococcus neoformans = test: Antifungal activity against Cryptococcus neoformans ATCC MYA-895 assessed as fungal growth inhibition by double dilution method; format: functional; summary of the method: as §1
Candida albicans [7] = test: Antifungal activity against itraconazole/fluconazole resistant Candida albicans ATCC MYA-1237 assessed as fungal growth inhibition by double dilution method; format: functional; summary of the method: as §2
Pichia kudriavzevii [8] = test: Antifungal activity against Pichia kudriavzevii AR Bank # 397 assessed as fungal growth inhibition by double dilution method; format: functional; summary of the method: as §1
Candida albicans [9] = test: Antifungal activity against itraconazole/fluconazole susceptible Candida albicans ATCC MYA-2310 assessed as fungal growth inhibition by double dilution method; format: functional; summary of the method: as §2
Pichia kudriavzevii [10] = test: Antifungal activity against Pichia kudriavzevii ATCC 6258 assessed as fungal growth inhibition by double dilution method; format: functional; summary of the method: as §1
Candida albicans [11] = test: Antifungal activity against itraconazole/fluconazole susceptible Candida albicans ATCC MYA-2876 assessed as fungal growth inhibition by double dilution method; format: functional; summary of the method: as §2
[Candida] auris [12] = Antifungal activity against Candida auris AR Bank # 0390 assessed as fungal growth inhibition by double dilution method; format: functional; conditions: Candidozyma auris; summary of the method: as §1
Aspergillus fumigatus [13] = test: Antifungal activity against Aspergillus fumigatus NRRL 163 assessed as fungal growth inhibition by double dilution method; format: functional
[Candida] auris [14] = Antifungal activity against Candida auris AR Bank # 381 assessed as fungal growth inhibition by double dilution method; format: functional; conditions: Candidozyma auris; summary of the method: as §1
Candida duobushaemulonii [15] = test: Antifungal activity against Candida duobushaemulonii AR Bank # 392 assessed as fungal growth inhibition by double dilution method; format: functional; conditions: Candidozyma duobushaemuli; summary of the method: as §1
[Candida] haemuloni [16] = Antifungal activity against Candida haemulonii AR Bank # 395 assessed as fungal growth inhibition by double dilution method; format: functional; conditions: Candidozyma haemuli; summary of the method: as §1
[Candida] auris [17] = Antifungal activity against Candida auris AR Bank # 382 assessed as fungal growth inhibition by double dilution method; format: functional; conditions: Candidozyma auris; summary of the method: as §1
Candida albicans [18] = test: Antifungal activity against Candida albicans ATCC 64124 assessed as fungal growth inhibition by double dilution method; format: functional; summary of the method: as §2
[Candida] auris [19] = Antifungal activity against Candida auris AR Bank # 388 assessed as fungal growth inhibition by double dilution method; format: functional; conditions: Candidozyma auris; summary of the method: as §1
Saccharomyces cerevisiae [20] = test: Antifungal activity against Saccharomyces cerevisiae AR Bank # 399 assessed as fungal growth inhibition by double dilution method; format: functional; summary of the method: as §1
Aspergillus terreus = test: Antifungal activity against Aspergillus terreus ATCC MYA-3633 assessed as fungal growth inhibition by double dilution method; format: functional
[Candida] haemuloni [21] = Antifungal activity against Candida haemulonii AR Bank # 393 assessed as fungal growth inhibition by double dilution method; format: functional; conditions: Candidozyma haemuli; summary of the method: as §1
Candida albicans [22] = test: Antifungal activity against Candida albicans ATCC 10231 assessed as fungal growth inhibition by double dilution method; format: functional; summary of the method: as §1
Aspergillus nidulans = test: Antifungal activity against Aspergillus nidulans ATCC 38163 assessed as fungal growth inhibition by double dilution method; format: functional
Kodamaea ohmeri = test: Antifungal activity against Kodamaea ohmeri AR Bank # 396 assessed as fungal growth inhibition by double dilution method; format: functional; summary of the method: as §1
Aspergillus fumigatus [23] = test: Antifungal activity against Aspergillus fumigatus NRRL 6113 assessed as fungal growth inhibition by double dilution method; format: functional
[Candida] auris [24] = Antifungal activity against Candida auris AR Bank # 387 assessed as fungal growth inhibition by double dilution method; format: functional; conditions: Candidozyma auris; summary of the method: as §1
[Candida] auris [25] = Antifungal activity against Candida auris AR Bank # 384 assessed as fungal growth inhibition by double dilution method; format: functional; conditions: Candidozyma auris; summary of the method: as §1
[Candida] auris [26] = Antifungal activity against Candida auris AR Bank # 385 assessed as fungal growth inhibition by double dilution method; format: functional; conditions: Candidozyma auris; summary of the method: as §1
Nakaseomyces glabratus [27] = test: Antifungal activity against Candida glabrata ATCC 22019 assessed as fungal growth inhibition by double dilution method; format: functional; summary of the method: as §1
[Candida] auris [28] = Antifungal activity against Candida auris AR Bank # 386 assessed as fungal growth inhibition by double dilution method; format: functional; conditions: Candidozyma auris; summary of the method: as §1
Candida albicans [29] = test: Antifungal activity against itraconazole/fluconazole resistant Candida albicans ATCC MYA-1003 assessed as fungal growth inhibition by double dilution method; format: functional; summary of the method: as §2
Candida duobushaemulonii [30] = test: Antifungal activity against Candida duobushaemulonii AR Bank # 391 assessed as fungal growth inhibition by double dilution method; format: functional; conditions: Candidozyma duobushaemuli; summary of the method: as §1
Clavispora lusitaniae = test: Antifungal activity against Clavispora lusitaniae AR Bank # 398 assessed as fungal growth inhibition by double dilution method; format: functional; summary of the method: as §1
[Candida] auris [31] = Antifungal activity against Candida auris AR Bank # 390 assessed as fungal growth inhibition by double dilution method; format: functional; conditions: Candidozyma auris; summary of the method: as §1
J774.A1 = test: Cytotoxicity against J774A.1 cells assessed as reduction in cell viability at 31.3 microg/ml; format: toxicity, cell-based; conditions: mouse, dose 31.3 µg/ml; summary of the method: as §3
[Candida] auris [32] = Antifungal activity against Candida auris AR Bank # 389 assessed as fungal growth inhibition by double dilution method; format: functional; conditions: Candidozyma auris; summary of the method: as §1
Candida duobushaemulonii [33] = test: Antifungal activity against Candida duobushaemulonii AR Bank # 394 assessed as fungal growth inhibition by double dilution method; format: functional; conditions: Candidozyma duobushaemuli; summary of the method: as §1

## COc1cccc(NNC(=O)c2cnccn2)c1
[Candida] auris [1]
  MIC: 1.95 µg/mL (≈ 7.98 µM)
Aspergillus fumigatus [2]
  MIC: 7.8 µg/mL (≈ 31.9 µM)
Candida albicans [3]
  MIC: 1.95 µg/mL (≈ 7.98 µM)
Saccharomyces cerevisiae [4]
  MIC: 3.9 µg/mL (≈ 16 µM)
HepG2
  Activity: Non-Toxic
[Candida] auris [5]
  MIC: 1.95 µg/mL (≈ 7.98 µM)
Aspergillus flavus
  MIC: > 31.3 µg/mL
Nakaseomyces glabratus [6]
  MIC: 7.8 µg/mL (≈ 31.9 µM)
HEK293
  Activity: Non-Toxic
Cryptococcus neoformans
  MIC: 0.49 µg/mL (≈ 2.01 µM)
Candida albicans [7]
  MIC: 1.95 µg/mL (≈ 7.98 µM)
Pichia kudriavzevii [8]
  MIC: 0.49 µg/mL (≈ 2.01 µM)
Candida albicans [9]
  MIC: 1.95 µg/mL (≈ 7.98 µM)
Pichia kudriavzevii [10]
  MIC: 0.49 µg/mL (≈ 2.01 µM)
Candida albicans [11]
  MIC: 1.95 µg/mL (≈ 7.98 µM)
[Candida] auris [12]
  MIC: 0.98 µg/mL (≈ 4.01 µM)
Aspergillus fumigatus [13]
  MIC: 15.6 µg/mL (≈ 63.9 µM)
[Candida] auris [14]
  MIC: 1.95 µg/mL (≈ 7.98 µM)
Candida duobushaemulonii [15]
  MIC: 0.98 µg/mL (≈ 4.01 µM)
[Candida] haemuloni [16]
  MIC: 0.49 µg/mL (≈ 2.01 µM)
[Candida] auris [17]
  MIC: 0.98 µg/mL (≈ 4.01 µM)
Candida albicans [18]
  MIC: 0.98 µg/mL (≈ 4.01 µM)
[Candida] auris [19]
  MIC: 3.9 µg/mL (≈ 16 µM)
Saccharomyces cerevisiae [20]
  MIC: 7.8 µg/mL (≈ 31.9 µM)
Aspergillus terreus
  MIC: 1.95 µg/mL (≈ 7.98 µM)
[Candida] haemuloni [21]
  MIC: 0.49 µg/mL (≈ 2.01 µM)
Candida albicans [22]
  MIC: 0.49 µg/mL (≈ 2.01 µM)
Aspergillus nidulans
  MIC: 1.95 µg/mL (≈ 7.98 µM)
Kodamaea ohmeri
  MIC: 0.49 µg/mL (≈ 2.01 µM)
Aspergillus fumigatus [23]
  MIC: > 31.3 µg/mL
[Candida] auris [24]
  MIC: 0.98 µg/mL (≈ 4.01 µM)
[Candida] auris [25]
  MIC: 1.95 µg/mL (≈ 7.98 µM)
[Candida] auris [26]
  MIC: 7.8 µg/mL (≈ 31.9 µM)
Nakaseomyces glabratus [27]
  MIC: 1.95 µg/mL (≈ 7.98 µM)
[Candida] auris [28]
  MIC: 0.49 µg/mL (≈ 2.01 µM)
Candida albicans [29]
  MIC: 0.98 µg/mL (≈ 4.01 µM)
Candida duobushaemulonii [30]
  MIC: 3.9 µg/mL (≈ 16 µM)
Clavispora lusitaniae
  MIC: 1.95 µg/mL (≈ 7.98 µM)
[Candida] auris [31]
  MIC: 0.98 µg/mL (≈ 4.01 µM)
J774.A1
  Activity: Non-Toxic
[Candida] auris [32]
  MIC: 0.98 µg/mL (≈ 4.01 µM)
Candida duobushaemulonii [33]
  MIC: 1.95 µg/mL (≈ 7.98 µM)
